Source: ChEMBL document CHEMBL4673403, “Development of a Hematopoietic Prostaglandin D Synthase-Degradation Inducer” (ACS Med Chem Lett, 2021)
One block for each molecule: values may come before it. Calls of active or inactive are those of the source. The calls are words filed in the database; no cut-off is given here.

Key:
[1] = molecular target: T1, Hematopoietic prostaglandin D synthase (Homo sapiens, UniProt O60760); assay: Induction of HPGDS degradation in human KU812 cells at 1 uM measured after 6 hrs in presence of TFC-007 by Western blot analysis; format: cell-based; settings: KU812 cell line
In short: (§1)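 KU812 cells incubated 6 h with 1 μM degrader or with the ligand mixture (TFC-007 plus pomalidomide, 1 μM each). Western blot H-PGDS/β-actin normalized to vehicle as 100; means ± SD, n = 3; two-tailed t test.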

[2] = molecular target: T1, Hematopoietic prostaglandin D synthase; assay: Binding affinity to recombinant human HPGDS expressed in Escherichia coli BL21 (DE3) measured after 1 hr by fluorescence polarization assay
In short: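 Competitive binding to H-PGDS read by fluorescence polarization with a fluorescence probe.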

[3] = molecular target: T1, Hematopoietic prostaglandin D synthase; assay: Inhibition of recombinant human HPGDS expressed in Escherichia coli BL21 (DE3) measured after 3 mins by spectrophotometric analysis
[4] = molecular target: T2, Protein cereblon/Hematopoietic prostaglandin D synthase (Homo sapiens) (UniProt O60760+Q96SW2); assay: Protac activity at CRBN/HPGDS in human KU812 cells assessed as induction of HPGDS degradation at 10 to 100 nM incubated for 24 hrs followed by compound washout and further incubated for 6 hrs in compound-free medium by Western blot analysis; format: cell-based; settings: KU812 cell line, dose 10-100 nM
In short: (§2)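 KU812 cells incubated with compounds 24 h, washed four times, then held 6 h in compound-free medium. Western blot H-PGDS/β-actin normalized to vehicle as 100; means ± SD, n = 3; two-tailed t test.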

[5] = molecular target: T1, Hematopoietic prostaglandin D synthase; assay: Inhibition of HPGDS in human KU812 cells assessed as reduction in PGD2 level at 10 to 100 nM incubated for 24 hrs followed by A23187 treatment and measured after 30 mins by ELISA; format: cell-based; settings: KU812 cell line, dose 10-100 nM, time 1470.0 min
In short: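 After 24 h compound exposure, KU812 cells stimulated with 5 μM A23187 for 30 min with compound still present; PGD2 measured in medium. Means ± SD, n = 3; two-tailed t test.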

[6] = Solubility of the compound; format: physicochemical
[7] = molecular target: T1, Hematopoietic prostaglandin D synthase; assay: Inhibition of HPGDS in human KU812 cells assessed as reduction in PGD2 level at 10 to 100 nM incubated for 24 hrs followed by A23187 treatment and measured after 30 mins and subsequent compound washout then further incubated for 6 hrs in compound-free medium by ELISA; format: cell-based; settings: KU812 cell line, dose 10-100 nM, time 1470.0 min
In short: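 KU812 cells exposed to compounds 24 h, washed four times, kept 6 h compound-free, then stimulated with 5 μM A23187 for 30 min; medium PGD2 measured. Means ± SD, n = 3; two-tailed t test.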

[8] = molecular target: T1, Hematopoietic prostaglandin D synthase; assay: Inhibition of recombinant human HPGDS
[9] = molecular target: T2, Protein cereblon/Hematopoietic prostaglandin D synthase (Homo sapiens); assay: Competitive binding affinity to HPGDS in human KU812 cells assessed as induction of CRBN-mediated degradation of HPGDS at 100 nM after 6 hrs in presence of excess pomalidomide by Western blot analysis; format: cell-based; settings: KU812 cell line
In short: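 KU812 cells given 100 nM degrader and/or 10 μM pomalidomide for 6 h. Western blot H-PGDS/β-actin normalized to vehicle as 100; means ± SD, n = 3.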

[10] = molecular target: T2, Protein cereblon/Hematopoietic prostaglandin D synthase (Homo sapiens); assay: Protac activity at CRBN/HPGDS in human KU812 cells assessed as reduction in HPGDS protein level at >=10 nM measured after 3 hrs by Western blot analysis; format: cell-based; settings: KU812 cell line, dose nM >=10, time 3.0 hrs
In short: (§3)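 KU812 cells exposed to graded concentrations for 3, 6 or 24 h. Western blot; H-PGDS/β-actin ratio normalized to vehicle control as 100; means ± SD, n = 3.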

KU812 = assay: Effect on HPGDS mRNA expression in human KU812 cells up to 1000 nM measured after 6 hrs by SYBR green based qRT-PCR analysis; format: functional, cell-based; settings: dose nM <=1000, time 6.0 hrs
In short: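 KU812 cells treated with the indicated concentrations for 6 h. H-PGDS mRNA expressed relative to vehicle, set to 1; means ± SD, n = 3; two-tailed Student's t test versus vehicle.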

[11] = tested on: Protein cereblon/Prostaglandin E synthase (Homo sapiens); assay: Protac activity at CRBN/MPGES-1 in human KU812 cells assessed as reduction in MPGES-1 protein level up to 1000 nM measured after 24 hrs by Western blot analysis; settings: KU812 cell line, dose nM <=1000, time 24.0 hrs
[12] = molecular target: T2, Protein cereblon/Hematopoietic prostaglandin D synthase (Homo sapiens); assay: Protac activity at CRBN/HPGDS in human MEG01s cells assessed as reduction in HPGDS protein level up to 1000 nM measured after 6 hrs by Western blot analysis; format: cell-based; settings: dose nM <=1000, time 6.0 hrs
[13] = molecular target: T2, Protein cereblon/Hematopoietic prostaglandin D synthase (Homo sapiens); assay: Protac activity at CRBN/HPGDS in human KU812 cells assessed as reduction in HPGDS protein level at >=10 nM measured after 6 to 24 hrs by Western blot analysis; format: cell-based; settings: KU812 cell line, dose nM >=10, time 6-24 hrs; in short: as §3
[14] = molecular target: T2, Protein cereblon/Hematopoietic prostaglandin D synthase (Homo sapiens); assay: Protac activity at CRBN/HPGDS in human KU812 cells assessed as induction of HPGDS degradation at 100 nM measured after 6 hrs in presence of ubiquitin-activating enzyme inhibitor MLN7243 by Western blot analysis; format: cell-based; settings: KU812 cell line
In short: (§4)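 KU812 cells given 100 nM degrader with or without 10 μM MG132 or 10 μM MLN7243 for 6 h. Western blot H-PGDS/β-actin normalized to vehicle as 100; means ± SD, n = 3.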

[15] = molecular target: T2, Protein cereblon/Hematopoietic prostaglandin D synthase (Homo sapiens); assay: Protac activity at CRBN/HPGDS in human KU812 cells assessed as induction of HPGDS degradation at 1 uM measured after 6 hrs by Western blot analysis; format: cell-based; settings: KU812 cell line; in short: as §1
[16] = Protac activity at CRBN/AKR1B1 in human KU812 cells assessed as reduction in AKR1B1 protein level up to 1000 nM measured after 24 hrs by Western blot analysis; settings: KU812 cell line, dose nM <=1000, time 24.0 hrs
[17] = molecular target: T2, Protein cereblon/Hematopoietic prostaglandin D synthase (Homo sapiens); assay: Protac activity at CRBN/HPGDS in human KU812 cells assessed as reduction in HPGDS protein level at 100 to 1000 nM measured after 3 hrs by Western blot analysis; format: cell-based; settings: KU812 cell line, dose 100-1000 nM; in short: as §3
[18] = molecular target: T2, Protein cereblon/Hematopoietic prostaglandin D synthase (Homo sapiens); assay: Protac activity at CRBN/HPGDS in human KU812 cells assessed as decrease in HPGDS protein level by measuring protein turnover at 100 nM measured within 6 hrs in presence of protein synthesis inhibitor cycloheximide by Western blot analysis; format: cell-based; settings: KU812 cell line
In short: (§5)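 KU812 cells given 10 μg/mL cycloheximide with or without 100 nM degrader for the indicated periods. H-PGDS/β-actin and cyclin B1/β-actin ratios by Western blot, normalized to time 0 control as 100; means ± SD, n = 3.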

[19] = molecular target: Protein cereblon/G2/mitotic-specific cyclin-B1 (Homo sapiens) (UniProt P14635+Q96SW2); assay: Protac activity at CRBN/Cyclin B1 in human KU812 cells assessed as decrease in cyclin B1 protein level by measuring protein turnover at 100 nM measured within 6 hrs in presence of protein synthesis inhibitor cycloheximide by Western blot analysis; format: cell-based; settings: KU812 cell line; in short: as §5
[20] = molecular target: T2, Protein cereblon/Hematopoietic prostaglandin D synthase (Homo sapiens); assay: Protac activity at CRBN/HPGDS in human KU812 cells assessed as induction of HPGDS degradation at 100 nM measured after 6 hrs in presence of proteasome inhibitor MG132 by Western blot analysis; format: cell-based; settings: KU812 cell line; in short: as §4
[21] = molecular target: Baculoviral IAP repeat-containing protein 2/Hematopoietic prostaglandin D synthase (Homo sapiens) (UniProt Q13490+O60760); assay: SNIPER activity at IAP1/HPGDS in human KU812 cells assessed as reduction in HPGDS protein level up to 1000 nM measured after 6 hrs by Western blot analysis; format: cell-based; settings: KU812 cell line, dose nM <=1000, time 6.0 hrs
[22] = molecular target: T1, Hematopoietic prostaglandin D synthase; assay: Induction of HPGDS degradation in human KU812 cells at 1 uM measured after 6 hrs in presence of pomalidomide by Western blot analysis; format: cell-based; settings: KU812 cell line; in short: as §1
[23] = molecular target: T2, Protein cereblon/Hematopoietic prostaglandin D synthase (Homo sapiens); assay: Induction of CRBN-mediated HPGDS degradation in human KU812 cells at 10 to 100 nM incubated for 24 hrs followed by compound washout and further incubated for 6 hrs in compound-free medium by Western blot analysis; format: cell-based; settings: KU812 cell line, dose 10-100 nM; in short: as §2
[24] = molecular target: T1, Hematopoietic prostaglandin D synthase; assay: Inhibition of recombinant human HPGDS using [14C]-PGH2 as substrate preincubated for 1 min in presence of MgCl2 followed by substrate addition and measured after 45 mins by radioactive imaging analysis

- IC50 [2]: 320 nM
- IC50 [3]: 320 nM
- Activity [4]: inactive
- inhibition [5]: Active
- solubility [6]: Soluble
- inhibition [7]: inactive
Compound: CN1C(=O)CCC(N2C(=O)c3cccc(NCCOCCOCCOCCOCCOCCC(=O)N4CCN(C(=O)C5CCN(c6ccc(NC(=O)c7cnc(Oc8ccccc8)nc7)cc6)CC5)CC4)c3C2=O)C1=O (stereo not given)

- Activity [9]: inactive
- IC50 [2]: 320 nM
- IC50 [3]: 266 nM
- Activity [10]: Active
- Activity [4]: Active
- Activity [11]: inactive
- Activity [12]: Active
- inhibition [5]: Active
- Activity [13]: Active
- Activity [14]: inactive
- Activity [15]: Active
- Activity [16]: inactive
- Activity [17]: Active
- Activity [18]: Active
- solubility [6]: Soluble
- Activity [19]: inactive
- inhibition [7]: Active
- Activity [20]: inactive
Compound: O=C1CCC(N2C(=O)c3cccc(NCCOCCOCCOCCOCCOCCC(=O)N4CCN(C(=O)C5CCN(c6ccc(NC(=O)c7cnc(Oc8ccccc8)nc7)cc6)CC5)CC4)c3C2=O)C(=O)N1 (stereo not given)
- Activity (KU812): inactive

- Activity [21]: inactive
Compound: CN[C@@H](C)C(=O)N[C@H](C(=O)N1CCC[C@H]1c1nc(C(=O)c2cccc(OCCOCCOCC(=O)N3CCN(C(=O)C4CCN(c5ccc(NC(=O)c6cnc(Oc7ccccc7)nc6)cc5)CC4)CC3)c2)cs1)C1CCCCC1

- IC50 [2]: 320 nM
- IC50 [3]: 71 nM
- Activity [22]: inactive
- inhibition [5]: Active
- Activity [23]: inactive
- IC50 [24]: 71 nM
- inhibition [7]: inactive
Compound: O=C(Nc1ccc(N2CCC(C(=O)N3CCOCC3)CC2)cc1)c1cnc(Oc2ccccc2)nc1

Second part, the molecule before the results:

Compound: Nc1cccc2c1C(=O)N(C1CCC(=O)NC1=O)C2=O (stereo not given)
- Activity [1]: inactive

Compound: CON(C)C(=O)c1[nH]c(C)c(-c2nc3cc(C(=O)c4ccccc4)ccc3[nH]2)c1C
- IC50 [8]: 23 nM
